Tests used:
[1] = target: T1, Adrenergic receptor alpha-2 (Rattus norvegicus, UniProt P22086+P19328+P22909); assay: Displacement of [3H]clonidine from alpha-2 adrenergic receptor in Sprague-Dawley rat cortex
T1 sequence (P22086 whole entry): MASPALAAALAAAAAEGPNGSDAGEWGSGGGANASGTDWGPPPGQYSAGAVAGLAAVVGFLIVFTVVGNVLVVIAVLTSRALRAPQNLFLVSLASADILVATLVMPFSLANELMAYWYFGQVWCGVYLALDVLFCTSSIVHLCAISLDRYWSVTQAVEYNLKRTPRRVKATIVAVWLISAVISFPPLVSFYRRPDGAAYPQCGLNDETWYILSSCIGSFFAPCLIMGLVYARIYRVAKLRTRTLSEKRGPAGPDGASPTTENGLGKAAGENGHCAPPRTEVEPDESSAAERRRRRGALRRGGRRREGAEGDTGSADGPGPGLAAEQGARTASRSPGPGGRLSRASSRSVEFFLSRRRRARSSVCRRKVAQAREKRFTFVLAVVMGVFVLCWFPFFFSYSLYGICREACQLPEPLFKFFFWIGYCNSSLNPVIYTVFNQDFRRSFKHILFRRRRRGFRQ
T1 sequence (P19328 whole entry): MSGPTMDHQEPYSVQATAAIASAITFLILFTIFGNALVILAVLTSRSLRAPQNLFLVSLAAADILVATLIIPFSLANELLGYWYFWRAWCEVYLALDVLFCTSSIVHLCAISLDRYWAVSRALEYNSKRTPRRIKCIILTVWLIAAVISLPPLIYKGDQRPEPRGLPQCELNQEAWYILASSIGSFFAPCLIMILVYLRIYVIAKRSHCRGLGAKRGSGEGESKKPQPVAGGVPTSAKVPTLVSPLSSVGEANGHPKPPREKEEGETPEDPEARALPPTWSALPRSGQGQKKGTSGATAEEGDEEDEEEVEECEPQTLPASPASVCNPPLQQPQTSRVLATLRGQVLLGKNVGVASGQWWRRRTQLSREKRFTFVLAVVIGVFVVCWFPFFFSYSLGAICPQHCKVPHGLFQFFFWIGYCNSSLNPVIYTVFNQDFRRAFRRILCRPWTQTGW
T1 sequence (P22909 whole entry): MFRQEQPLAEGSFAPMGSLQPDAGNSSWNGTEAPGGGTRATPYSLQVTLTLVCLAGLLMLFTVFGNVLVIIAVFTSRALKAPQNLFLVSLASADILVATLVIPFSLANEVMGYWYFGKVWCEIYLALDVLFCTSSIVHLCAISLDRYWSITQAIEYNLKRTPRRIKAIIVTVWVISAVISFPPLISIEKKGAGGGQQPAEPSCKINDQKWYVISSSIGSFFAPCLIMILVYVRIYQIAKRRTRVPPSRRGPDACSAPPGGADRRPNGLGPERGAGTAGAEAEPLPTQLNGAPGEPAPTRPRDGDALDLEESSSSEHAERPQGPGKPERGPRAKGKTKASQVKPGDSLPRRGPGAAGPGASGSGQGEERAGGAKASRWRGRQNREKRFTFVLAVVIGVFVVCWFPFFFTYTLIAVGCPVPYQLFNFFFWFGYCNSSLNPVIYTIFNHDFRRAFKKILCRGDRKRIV
Method in brief: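 Male rat cortex homogenised in ice-cold 50 mM Tris/HCl (pH 7.7 at 25 °C), washed by three 50,000 × g spins. Membranes incubated with [3H]clonidine (final 2.0 nM) and 5 test concentrations over a 16-fold range, 25 °C for 30 min. Bound ligand collected by vacuum filtration onto GF/B filters and counted by scintillation. Nonspecific binding defined with 2 μM phentolamine. Run in quadruplicate; IC50 by log-probit, Ki by Cheng-Prusoff.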

[2] = Dissociation constant, pKa of the compound; format: physicochemical
[3] = target: T2, Phenylethanolamine N-methyltransferase (Homo sapiens, UniProt P11086); assay: Binding affinity to human PNMT
T2 sequence (P11086 whole entry): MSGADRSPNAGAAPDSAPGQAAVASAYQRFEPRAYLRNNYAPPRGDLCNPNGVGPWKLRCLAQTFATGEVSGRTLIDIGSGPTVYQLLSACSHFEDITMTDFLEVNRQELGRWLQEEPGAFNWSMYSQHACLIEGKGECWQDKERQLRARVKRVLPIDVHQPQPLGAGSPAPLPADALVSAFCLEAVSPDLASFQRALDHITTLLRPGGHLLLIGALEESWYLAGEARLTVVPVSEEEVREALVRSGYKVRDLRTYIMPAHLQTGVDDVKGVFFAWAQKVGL

Row | SMILES | Ki [1] | pKa [2] | Ki [3]
1 | FC(F)C1Cc2ccc(I)cc2CN1 (racemic) | > 1 mM |  | 
2 | CS(=O)(=O)c1ccc2c(c1)CNC(C(F)F)C2 (racemic) | 2.5 mM |  | 
3 | CCCCNS(=O)(=O)c1ccc2c(c1)CNC(C(F)F)C2 (racemic) | > 1 mM |  | 
4 | NS(=O)(=O)c1ccc2c(c1)CNC(C(F)F)C2 (stereo not drawn) | > 1 mM |  | 
5 | N#Cc1ccc2c(c1)CNC(C(F)F)C2 (racemic) | > 1 mM |  | 
6 | FC(F)C1Cc2ccc(C(F)(F)F)cc2CN1 (racemic) | 0.19 mM |  | 
7 | FC(F)C1Cc2ccccc2CN1 (racemic) | 0.15 mM | 6.42 | 
8 | COCCCNS(=O)(=O)c1ccc2c(c1)CNC(C(F)F)C2 (racemic) | > 1 mM |  | 
9 | FC(F)C1Cc2ccc(Br)cc2CN1 (racemic) | 0.23 mM | 6.12 | 
10 | CCCNS(=O)(=O)c1ccc2c(c1)CNC(C(F)F)C2 (racemic) | > 1 mM |  | 

Next, values leading:

Row | Ki [1] | pKa [2] | Ki [3] | SMILES
11 | > 1 mM |  |  | O=S(=O)(NCC(F)(F)F)c1ccc2c(c1)CNC(C(F)(F)F)C2 (racemic)
12 | > 1 mM |  |  | O=[N+]([O-])c1ccc(NS(=O)(=O)c2ccc3c(c2)CNC(C(F)F)C3)cc1 (racemic)
13 | > 1 mM |  |  | O=S(=O)(Nc1ccc(Cl)cc1)c1ccc2c(c1)CNC(C(F)F)C2 (racemic)
14 | > 1 mM |  |  | COCCCNS(=O)(=O)c1ccc2c(c1)CNC(C(F)(F)F)C2 (racemic)
15 | > 1 mM |  |  | O=S(=O)(NCC(F)(F)F)c1ccc2c(c1)CNC(C(F)F)C2 (racemic)
16 | > 1 mM |  |  | O=S(=O)(Nc1ccc(Cl)cc1)c1ccc2c(c1)CNC(C(F)(F)F)C2 (racemic)
17 | > 1 mM |  |  | CCNS(=O)(=O)c1ccc2c(c1)CNC(C(F)F)C2 (racemic)
18 | > 1 mM | 5.83 |  | O=[N+]([O-])c1ccc2c(c1)CNC(C(F)F)C2 (racemic)
19 | > 1 mM |  | 0.11 mM | O=[N+]([O-])c1ccc(NS(=O)(=O)c2ccc3c(c2)CNC(C(F)(F)F)C3)cc1 (racemic)
